Bioassay records (PubChem BioAssay)
T cruzi inh – blocks replication of Trypanosoma cruzi. 1.4% of 300,000 active. inhibition, % (test concentration not listed). T. cruzi beta-gal in NIH3T3, luminescence, 90 h. AID 1885;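 active = mean inhibition across valid replicates above about 55%, limit read from the data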;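 also: signal also drops with host cell toxicity which is not excluded here; 0% = plate median of DMSO wells and 100% = zero luminescence signal; higher percent means less beta-gal luminescence so fewer parasites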
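System – NIH/3T3 host cells with β-galactosidase reporter T. cruzi · Doses – single 50 nL compound addition per well in DMSO · Reagent – 5000 T. cruzi trypomastigotes/well · Medium – Low-serum DMEM with 2% FBS · Timing – ≥90 h infection period, 3 h prior cell attachment · Evaluation – parasite load inhibition, % · Technique – GalScreen luminescence, 60 min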
V-ATPase pH – yeast V-ATPase proton transport regulation by pHLuorin; response, % at 10 µM; S. cerevisiae, pHLuorin cytosolic pH fluorescence; 0.37% of 350,000 active; in the data active = response mostly above about 7.3%, no sharp cut-off; inactive = mostly below about 5.4%; also: actives read high
Yeast superoxide – caloric restriction mimetics inhibiting age-related superoxide in yeast | 0.18% of 330,000 active | AID 2690 | superoxide response (% of plate mean), % at 10 µM | S. cerevisiae aged cells, superoxide DHE fluorescence; stronger effect = lower value;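 active = superoxide response under a set limit, about three screen SD below normal, cut at about 65% in these data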;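 also: yeast aged for seven days with compound at 30 °C before DHE staining; 100% = average MFI of all compound-treated wells on the plate with controls excluded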
HIF act – HIF pathway transcriptional activation; U2OS HRE-luciferase reporter, luminescence; normalized: DMSO 0%, desferrioxamine 100%; activation, % at 7.5 µM (by protocol); 0.32% of 300,000 active; AID 1910;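 active = mean activation of at least 10% of the iron chelator positive control signal, with at least half of replicates also reaching 10%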
NRP1-CendR mod – alters CendR peptide binding to human NRP-1. FAM-RPARPAR peptide binding to NRP-1, fluorescence polarization. inhibition, % at 25 µM. 0.85% of 360,000 active;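 active = inhibition or corrected inhibition above about 18%, plus a signal ratio from 0.5 to 1.5, limit read from the data, passing the limit was not always enough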
Target sequence (O14786 whole entry, looked up): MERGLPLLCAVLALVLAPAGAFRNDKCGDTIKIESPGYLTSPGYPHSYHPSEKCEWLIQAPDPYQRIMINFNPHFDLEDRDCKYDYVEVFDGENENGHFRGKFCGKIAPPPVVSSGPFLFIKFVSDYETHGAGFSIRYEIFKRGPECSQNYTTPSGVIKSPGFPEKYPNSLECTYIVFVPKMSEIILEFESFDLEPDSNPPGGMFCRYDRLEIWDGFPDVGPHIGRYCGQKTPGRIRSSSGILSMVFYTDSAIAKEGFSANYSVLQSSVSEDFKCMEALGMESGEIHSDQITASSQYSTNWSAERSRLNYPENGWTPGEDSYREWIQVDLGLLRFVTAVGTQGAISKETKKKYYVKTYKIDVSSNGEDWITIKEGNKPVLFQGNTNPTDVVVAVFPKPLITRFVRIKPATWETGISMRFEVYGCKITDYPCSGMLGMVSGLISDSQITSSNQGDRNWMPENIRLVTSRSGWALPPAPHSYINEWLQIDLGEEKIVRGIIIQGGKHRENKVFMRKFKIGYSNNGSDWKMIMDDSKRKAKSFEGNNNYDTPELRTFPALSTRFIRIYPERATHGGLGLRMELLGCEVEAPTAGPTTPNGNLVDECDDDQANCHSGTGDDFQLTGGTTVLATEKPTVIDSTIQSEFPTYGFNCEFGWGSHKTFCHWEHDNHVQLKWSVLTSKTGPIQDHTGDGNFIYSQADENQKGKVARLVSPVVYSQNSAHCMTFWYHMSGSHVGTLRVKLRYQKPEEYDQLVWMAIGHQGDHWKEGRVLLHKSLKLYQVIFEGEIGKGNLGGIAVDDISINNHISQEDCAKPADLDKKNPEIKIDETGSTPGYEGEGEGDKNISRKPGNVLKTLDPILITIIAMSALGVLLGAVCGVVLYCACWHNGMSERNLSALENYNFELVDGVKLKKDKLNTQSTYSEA
AI-2 QS mod – Vibrio harveyi AI-2 quorum sensing modulation | activity change, % at 7.5 µM | 0.4% of 300,000 active | Vibrio harveyi JMH597 AI-2 luminescence/OD600 ratio, 9 h; stronger effect = lower value; strain lacks LuxN and CqsS sensors; 0 = neutral-control median; in the data active = activity change below about -75%, passing the limit was not always enough;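 also: luminescence divided by OD600 gain over 9 h not by final OD600 alone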
* = called active by the depositor. Rows were chosen to be rich in hits. Some 3% of all compounds tested hit in one or more screens of this group.

What do the screens show for `O=C(Nc1cccc(S(=O)(=O)NCc2ccco2)c1)c1ccc(Cl)cc1`?
V-ATPase pH: 0; Yeast superoxide: 113; NRP1-CendR mod: 5

Results for Cc1coc2cc3oc(=O)c(CCC(=O)N4CCC(C(=O)O)(c5ccccc5)CC4)c(C)c3cc12 ?
T cruzi inh: -3; V-ATPase pH: -1; Yeast superoxide: 107; HIF act: 0; NRP1-CendR mod: -10; AI-2 QS mod: 16

Results for O=C(CNS(=O)(=O)c1cccs1)Nc1ccc2c(c1)OCCO2 ?
T cruzi inh: -11; V-ATPase pH: 6; Yeast superoxide: 102; HIF act: 3; NRP1-CendR mod: 6; AI-2 QS mod: 23

Results for CCc1ccc(N2C=C(C(=O)OC)C(c3ccccc3F)C(C#N)=C2N)cc1 (stereo unspecified) ?
NRP1-CendR mod: -1

Results for CCC(C)n1c(C)nc2c(c1=O)c1nc3ccccc3nc1n2CCC1=CCCCC1 (stereo unspecified) ?
T cruzi inh: 59*; V-ATPase pH: -2; Yeast superoxide: 91; HIF act: -1; NRP1-CendR mod: -1; AI-2 QS mod: 34

How did O=C1C=C(c2ccccc2)CC(c2cccs2)C1n1cnc([N+](=O)[O-])c1 (stereo unspecified) do in these assays?
T cruzi inh: -9; V-ATPase pH: 1; Yeast superoxide: 96; HIF act: 48*; NRP1-CendR mod: 2; AI-2 QS mod: -6

What do the screens show for `COc1ccc(NC(=O)CC2C(=O)N(c3ccc(Cl)cc3)C(=S)N2NC(=O)c2cccc(F)c2)cc1` (stereo unspecified)?
T cruzi inh: -32; V-ATPase pH: 1; Yeast superoxide: 105; HIF act: 1; NRP1-CendR mod: -6; AI-2 QS mod: 13

Results for C=CC[C@H](CC(=O)NCCO)C(=O)N[C@H](COC(=O)[C@@H](CC=C)CC(=O)OC(C)(C)C)Cc1c[nH]c2ccccc12 ?
V-ATPase pH: 1; Yeast superoxide: 94; NRP1-CendR mod: 16

What do the screens show for `COc1ccc(/C=C/C(=O)OCCCN(C)C)cc1`?
T cruzi inh: 57*; V-ATPase pH: 0; Yeast superoxide: 122; HIF act: 0; NRP1-CendR mod: 13; AI-2 QS mod: 5

Results for O=C(Nc1nnc(C2CC2)s1)c1cccs1 ?
T cruzi inh: 2; V-ATPase pH: -3; Yeast superoxide: 98; HIF act: 2; NRP1-CendR mod: 25*; AI-2 QS mod: -5

How did COc1ccc(OC)c(-c2nnc3n2N=C(c2ccc(OC)c(OCC4CC4)c2)CS3)c1 do in these assays?
V-ATPase pH: -9; Yeast superoxide: 103; NRP1-CendR mod: 2

How did Cc1cccc(-c2nnc(SCC(=O)Nc3ncccn3)n2C)c1 do in these assays?
T cruzi inh: -10; V-ATPase pH: 4; Yeast superoxide: 110; HIF act: 0; NRP1-CendR mod: -9; AI-2 QS mod: 9

How did O=C(O)C1CCN(C(=O)c2ccc(Cl)cc2)CC1 do in these assays?
T cruzi inh: 2; V-ATPase pH: 1; Yeast superoxide: 98; HIF act: 0; NRP1-CendR mod: 25*; AI-2 QS mod: -2

How did COC(=O)c1cc(NC2c3ccccc3C(=O)N2CCN2CCOCC2)cc(C(=O)OC)c1 (stereo unspecified) do in these assays?
T cruzi inh: -4; V-ATPase pH: -3; Yeast superoxide: 98; HIF act: 0; NRP1-CendR mod: 3; AI-2 QS mod: 11

Results for Cc1ccc(Nc2nnc(SCC(O)=C(C#N)c3nc4ccccc4[nH]3)s2)c(C)c1 ?
V-ATPase pH: -15; NRP1-CendR mod: -48

What do the screens show for `Cc1ccc(NC(=O)N(Cc2cccnc2)Cc2ccco2)cc1C`?
T cruzi inh: 67*; V-ATPase pH: 10; Yeast superoxide: 118; HIF act: 0; NRP1-CendR mod: -9; AI-2 QS mod: -3

How did O=C(Nc1ccc([N+](=O)[O-])cn1)c1cc(-c2cccc(Cl)c2)nc2ccccc12 do in these assays?
T cruzi inh: 56*; V-ATPase pH: 0; Yeast superoxide: 92; HIF act: 0; NRP1-CendR mod: -7; AI-2 QS mod: 17

What do the screens show for `O=C(O)c1ccc(N/N=C/c2cccc(C(F)(F)F)c2)cc1`?
T cruzi inh: 3; V-ATPase pH: -1; Yeast superoxide: 120; HIF act: 4; NRP1-CendR mod: 5; AI-2 QS mod: -93*

What do the screens show for `COC(=O)C1C(c2ccc(OC)cc2)NC(=O)NC1(O)C(F)(F)Cl` (stereo unspecified)?
T cruzi inh: 0; V-ATPase pH: -2; Yeast superoxide: 106; HIF act: 0; NRP1-CendR mod: 4; AI-2 QS mod: 3

How did CCc1nnc(NC(=O)CCN2C(=O)c3ccccc3C2=O)s1 do in these assays?
T cruzi inh: -16; V-ATPase pH: 4; Yeast superoxide: 97; HIF act: 0; NRP1-CendR mod: -8; AI-2 QS mod: -65

Results for COc1ccc(CN2CCCC(CNC(=O)c3ccc(F)cc3)C2)c(C)c1C (stereo unspecified) ?
T cruzi inh: 71*; V-ATPase pH: -2; Yeast superoxide: 112; HIF act: 0; NRP1-CendR mod: 5; AI-2 QS mod: 2

Results for COc1ccc(NS(=O)(=O)c2cccc(C(=O)NC3CCN(Cc4ccccc4)CC3)c2)cc1 ?
T cruzi inh: 63*; V-ATPase pH: -2; Yeast superoxide: 103; HIF act: 0; NRP1-CendR mod: -7; AI-2 QS mod: 10

How did CCOc1ccccc1-c1c2cc(O)c(=O)cc-2oc2cc(O)c(O)cc12 do in these assays?
V-ATPase pH: 75*; NRP1-CendR mod: 121

Results for CC1(C(=O)NS(=O)(=O)c2ccccc2Cl)CCN1C(=O)CC1CCCCC1 (stereo unspecified) ?
NRP1-CendR mod: -1

How did COCCN1C(=O)C(CC(=O)Nc2ccc(C(=O)O)cc2)SC1=Nc1ccccc1 (stereo unspecified) do in these assays?
V-ATPase pH: -3; Yeast superoxide: 106; NRP1-CendR mod: -11; AI-2 QS mod: 30

How did CCc1c(C)nc2ncnn2c1Nc1ccc(C)cc1 do in these assays?
T cruzi inh: 1; V-ATPase pH: 2; Yeast superoxide: 103; HIF act: -1; NRP1-CendR mod: 9; AI-2 QS mod: 16

How did COC(=O)CCN(C(=O)c1cc([N+](=O)[O-])cc([N+](=O)[O-])c1)c1ccccn1 do in these assays?
T cruzi inh: 65*; V-ATPase pH: 1; Yeast superoxide: 104; HIF act: 0; NRP1-CendR mod: 4; AI-2 QS mod: 25

What do the screens show for `CSc1ccccc1C(=O)N1CCN(c2cccc(Cl)c2)CC1`?
T cruzi inh: -1; V-ATPase pH: -1; Yeast superoxide: 105; HIF act: 2; NRP1-CendR mod: 45*; AI-2 QS mod: 30

Results for COc1ccccc1NC(=O)N1CCOCC1 ?
T cruzi inh: -6; V-ATPase pH: -4; Yeast superoxide: 104; HIF act: 1; NRP1-CendR mod: 12; AI-2 QS mod: 1

What do the screens show for `CCOc1ccc(-n2c(-c3ccc(Br)cc3)c[n+]3c2CCCCC3)cc1`?
T cruzi inh: 83*; V-ATPase pH: 1; Yeast superoxide: 100; HIF act: 0; NRP1-CendR mod: -24; AI-2 QS mod: 29
